Experimental data reported in ChEMBL document CHEMBL4251706, “Elimination of HIV-1 Latently Infected Cells by Gnidimacrin and a Selective HDAC Inhibitor” (ACS Med Chem Lett, 2018).
Calls of active or inactive are those of the source. The rule behind the calls is not given here.

Key:
[1] = system: Human immunodeficiency virus 1; experiment: Reactivation of latent HIV1 infected in human U1 cells assessed as increase in p24 production after 48 hrs by ELISA; assay type: functional, organism-based
[2] = system: Human immunodeficiency virus 1; experiment: Reactivation of latent HIV1 infected in human U1 cells assessed as increase in p24 production after 48 hrs by ELISA relative to vorinostat; assay type: functional
Method in brief: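 U1 cells at 2x10^5 cells/ml incubated with a range of concentrations at 37 °C for 48 h. Supernatant p24 measured by HIV p24 ELISA. EC50 ± SD derived from 3 independent experiments.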

[3] = Cytotoxicity against human U937 cells assessed as reduction in cell viability after 48 hrs by CellTiter-Glo luminescent cell viability assay; assay type: cell-based, U-937
Method in brief: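 U937 cells (HIV-1-negative parental line of U1) at 2x10^5 cells/ml exposed to a range of concentrations for 48 h at 37 °C. Viability read by CellTiter-Glo luminescence. CC50 ± SD derived from 3 independent experiments.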

[4] = Cytotoxicity against human J-Lat (A2) cells assessed as effect on cell viability at 0.3 uM after 72 hrs by flow cytometric analysis; assay type: cell-based
Method in brief: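 J-Lat (A2) cells, 1x10^6 cells/well, incubated with the test agent at 37 °C for 72 h. GFP-expressing cells and percent viable cells measured by flow cytometry. Two independent experiments.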

PBMC = experiment: Induction of IFNgamma1 production in human PBMC at 3 uM after 2 days by ELISA; assay type: cell-based; settings: 48 h
[5] = Cytotoxicity against human Jurkat cells assessed as reduction in cell viability after 72 hrs by CellTiter-Glo luminescent cell viability assay; assay type: cell-based
[6] = Selectivity index, ratio of CC50 for human U937 cells to EC50 for reactivation of latent HIV1 infected in human U1 cells
[7] = target: Histone deacetylase 3/Nuclear receptor corepressor 2 (HDAC3/NCoR2) (Homo sapiens) (UniProt O15379+Q9Y618); experiment: Inhibition of full length human C-terminal His-tagged HDAC3/N-terminal GST-tagged NCOR2 (395 to 489 residues) expressed in baculovirus infected Sf9 insect cells using substrate measured after 60 mins by colorimetric method
[8] = Human immunodeficiency virus 1, U1, 48 h, read-out: EC50

In the case of `CC(=O)Nc1ccc(C(=O)Nc2cc(-c3cccs3)ccc2N)cc1`, the EC50 [1, 8] is reported as 930 nM, the “fold change (FC)” value [2] is reported as 1.4 and the CC50 at 48 h [3] is reported as 14000 nM. For the same compound, the Activity [4] was “Non-Toxic”, the Activity (PBMC) was “Non-Toxic” and the CC50 at 72 h [5] was 12600 nM.

For `Nc1ccccc1NC(=O)c1ccc(-c2cn(CCc3ccsc3)nn2)cc1`, the EC50 [1, 8] was 600 nM, the “fold change (FC)” value [2] was 0.12 and the CC50 at 48 h [3] was 830 nM. For the same compound, the selectivity ratio [6] was 1.4 and the inhibition [7] was “Active”.

With `Nc1cc(F)ccc1NC(=O)/C=C/c1cnn(C/C=C/c2ccccc2)c1` the EC50 ([1]; u1) was “Not Active”, the “fold change (FC)” value [2] was 0 and the inhibition [7] was “Active”.

In the case of `Nc1ccc(F)cc1NC(=O)c1ccc(CNC(=O)/C=C/c2cccnc2)cc1`, the EC50 [1, 8] is reported as 1400 nM, the “fold change (FC)” value [2] is reported as 1.5 and the CC50 at 48 h [3] is reported as 5000 nM. For the same compound, the selectivity ratio ([6]; U937 cells (CC50) and latent HIV-1 infected U1 cells (EC50)) was 3.6.
